A short description of experiment [1]: nonspecific flux increase, KCNQ1-free cells – parental CHO cells, counter-screen for KCNQ1 potentiator project (AID 493006;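 active = duplicate-averaged activation above buffer control mean plus 5 SD of those controls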). The following applies: parental CHO-K1 cells, FluxOR thallium flux, at 10 µM; active compounds read high. In short, it runs like this:
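Test system: parental CHO-K1 cells, FluxOR dye-loaded / Probe or stimulus: potassium plus thallium depolarizing stimulus, 5x stock 12.5 mM K2SO4, Tl2SO4 / Timing: overnight 37 °C plating, 90 min dye, 20 min dark compound / Measured by: kinetic thallium-flux fluorescence / Read-out: max-minus-min fluorescence over baseline, percent of buffer-to-R-L3 span / Benchmarks: buffer and R-L3 controls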
(In general: A counterscreen serves to expose hits that act by an unwanted route or on another target.)

Experiment [2] deals with Potassium voltage-gated channel subfamily KQT member 1 (Homo sapiens) (UniProt P51787). As to the kind of experiment: enhancement of KCNQ1 channel thallium flux – FluxOR thallium flux, CHO cells, duplicates, confirmation (AID 493007;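 active = potentiation averaged over duplicate wells exceeding buffer-only control mean by more than 3 SD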;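 as to outcome: cells depolarized by a potassium plus thallium sulfate stimulus after compound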;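 as to potentiation: 0% = buffer-only wells and 100% = R-L3 activator control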). The following applies: KCNQ1 cell line, FluxOR thallium flux fluorescence, at 10 µM; active compounds read high, % of reference activator effect, buffer zero. In short, it runs like this: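 Assay system: CHO cells carrying KCNQ1 | Controls: Buffer and R-L3 controls | Schedule: FluxOR dye loading 90 min, compound exposure 20 min, room temperature | Read-out: Baseline-normalized fluorescence change, percent of buffer-to-R-L3 range | Replicates: Each compound tested in duplicate | Technique: Kinetic thallium influx fluorescence with FluxOR dye, 10 s baseline, 110 s post-stimulus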
Chain of Potassium voltage-gated channel subfamily KQT member 1 (Homo sapiens) (P51787 whole entry, looked up): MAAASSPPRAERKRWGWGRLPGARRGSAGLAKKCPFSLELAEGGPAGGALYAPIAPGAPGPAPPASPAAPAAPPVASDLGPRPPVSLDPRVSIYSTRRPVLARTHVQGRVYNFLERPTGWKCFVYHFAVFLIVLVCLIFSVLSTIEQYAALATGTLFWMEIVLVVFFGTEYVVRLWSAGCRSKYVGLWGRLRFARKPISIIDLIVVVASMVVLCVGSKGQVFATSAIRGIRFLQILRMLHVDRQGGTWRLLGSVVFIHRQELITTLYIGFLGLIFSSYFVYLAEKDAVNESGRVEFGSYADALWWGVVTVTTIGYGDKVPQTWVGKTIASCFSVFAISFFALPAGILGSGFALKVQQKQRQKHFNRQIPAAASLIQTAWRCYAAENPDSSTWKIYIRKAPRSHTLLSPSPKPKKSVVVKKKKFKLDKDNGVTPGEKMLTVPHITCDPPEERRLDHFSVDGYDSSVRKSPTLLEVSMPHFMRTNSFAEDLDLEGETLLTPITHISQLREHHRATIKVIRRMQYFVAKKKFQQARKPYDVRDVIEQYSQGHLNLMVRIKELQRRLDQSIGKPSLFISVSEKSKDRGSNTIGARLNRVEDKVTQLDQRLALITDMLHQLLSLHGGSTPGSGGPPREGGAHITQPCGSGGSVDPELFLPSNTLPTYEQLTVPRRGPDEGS

The target in experiment [3] is Potassium voltage-gated channel subfamily KQT member 2 (Rattus norvegicus) (UniProt O88943). Description: KCNQ2 thallium flux enhancement – KCNQ2-CHO-K1 cells, selectivity assay for KCNQ1 potentiator project (AID 493009).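 Also: assay conditions were tuned for KCNQ1 rather than KCNQ2 modulators; signal is max minus min fluorescence divided by baseline after thallium stimulus.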 The following applies: FluxOR thallium flux fluorescence, at 10 µM; active compounds read high, scaled: buffer 0, activator control 100.
Chain of Potassium voltage-gated channel subfamily KQT member 2 (Rattus norvegicus) (O88943 whole entry, looked up): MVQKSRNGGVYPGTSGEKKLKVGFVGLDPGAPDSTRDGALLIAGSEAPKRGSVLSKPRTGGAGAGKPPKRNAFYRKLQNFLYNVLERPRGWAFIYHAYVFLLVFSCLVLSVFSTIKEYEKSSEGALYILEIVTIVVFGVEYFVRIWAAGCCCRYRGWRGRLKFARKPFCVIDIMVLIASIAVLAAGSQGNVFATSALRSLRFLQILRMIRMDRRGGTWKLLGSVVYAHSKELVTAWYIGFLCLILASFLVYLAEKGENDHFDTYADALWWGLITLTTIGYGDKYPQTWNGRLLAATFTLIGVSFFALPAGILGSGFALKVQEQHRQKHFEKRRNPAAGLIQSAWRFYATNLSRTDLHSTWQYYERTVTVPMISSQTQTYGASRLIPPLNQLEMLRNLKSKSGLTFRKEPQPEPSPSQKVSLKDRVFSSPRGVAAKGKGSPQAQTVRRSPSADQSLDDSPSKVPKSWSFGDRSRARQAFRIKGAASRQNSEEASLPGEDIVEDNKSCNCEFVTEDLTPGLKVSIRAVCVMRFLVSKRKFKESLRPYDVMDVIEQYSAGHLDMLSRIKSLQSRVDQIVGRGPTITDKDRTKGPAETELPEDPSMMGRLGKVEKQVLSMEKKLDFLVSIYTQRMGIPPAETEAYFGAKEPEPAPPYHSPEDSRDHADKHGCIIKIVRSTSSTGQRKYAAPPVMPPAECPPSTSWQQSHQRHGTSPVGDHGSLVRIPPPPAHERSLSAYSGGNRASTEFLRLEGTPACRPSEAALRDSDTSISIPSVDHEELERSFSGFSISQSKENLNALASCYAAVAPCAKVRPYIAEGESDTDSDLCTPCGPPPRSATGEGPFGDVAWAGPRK
The target of experiment [4] is Potassium voltage-gated channel subfamily KQT member 1 (Homo sapiens) (UniProt P51787). As to the kind of experiment: KCNQ1 activators by electrophysiology – IonWorks patch clamp, KCNQ1-CHO cells, orthogonal assay for KCNQ1 potentiator project, confirmation (AID 493184;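 active = current rise at least 3 SD above the untreated control mean in each of two repeat wells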). The following applies: automated patch clamp current, at 10 µM; active compounds read high. In short, it runs like this:
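Material: KCNQ1-expressing CHO cells; doses: 10 µM final, single point; probe or stimulus: voltage step from -90 mV holding to +40 mV, 2,000 ms; signal: automated voltage clamp, amphotericin B perforated patch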
For orientation: Patch clamp records ionic current or voltage across a cell membrane.

The structures appear in SMILES notation. The source made the active and inactive calls.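 The calls were made as follows, unless noted: active = mean duplicate potentiation above the buffer control mean plus 5 SD of buffer wells; inactive = the rest.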

In the case of `CCCCN(CCCC)c1cn[nH]c(=O)c1Cl`, the outcome in experiment [1], in experiment [2], in experiment [3] and in experiment [4] was inactive.
Regarding `CCOC(=O)CSc1nc2ccccc2c(=O)n1-c1ccc(C)cn1`, the result in experiment [1], in experiment [2], in experiment [3] and in experiment [4] was inactive.
With `CCC1=NN(C(=O)c2ccc(Br)cc2)C(O)(c2ccccc2)C1` (stereo not given), the outcome in experiment [1], in experiment [2], in experiment [3] and in experiment [4] was inactive.
`CC(=O)c1ccc(N2CCN(C(=O)c3ccc(NC(=O)C4CCCO4)cc3)CC2)cc1` (stereo not given): the outcome in experiment [1], in experiment [2], in experiment [3] and in experiment [4] was inactive.
Turning to `O=C1/C(=C/c2cccc(F)c2)SC(=S)N1NS(=O)(=O)c1ccccc1`, in experiment [1], the activation is 146% (active). Also, the outcome in experiment [2], in experiment [3] and in experiment [4] was inactive.
Take `O=[N+]([O-])c1cc(CN2CCCC2)ccc1Sc1ccc(Cl)cc1`: the result in experiment [1], in experiment [2], in experiment [3] and in experiment [4] was inactive.
Regarding `COC(=O)C1CCCN1C(=O)COc1ccc(Br)cc1Cl` (stereo not given), in experiment [1], the activation is 206% (active). Moreover, the potentiation in experiment [2] is 48.5% (active); in experiment [3], 198% (active). Also, the result in experiment [4] was inactive.
Turning to `Cc1ccc(C)c(NC(=S)N/N=C2/CCCCc3ccccc32)c1`, the activation in experiment [1] is 140% (active). Also, the potentiation in experiment [2] is 37% (active); in experiment [3], 164% (active). Further, the outcome in experiment [4] was inactive.
With `Cc1ccccc1C(=O)NC1CC(C)(C)NC(C)(C)C1`, the result in experiment [1], in experiment [2], in experiment [3] and in experiment [4] was inactive.
`CON/C=N/C(=S)Nc1ncc(C(F)(F)F)cc1Cl`: the activation in experiment [1] was 283% (active). Moreover, the potentiation in experiment [2] is 87.5% (active); in experiment [3], 337% (active). Further, in experiment [4], the outcome was inactive.
As for `CCC(Oc1ccc(Cl)cc1)C(=O)N1CC(=O)Nc2ccccc21` (stereo not given), the outcome in experiment [1], in experiment [2], in experiment [3] and in experiment [4] was inactive.
Consider `Cc1ccc(C(C#N)c2ccc3c(C(F)(F)F)cc(C(F)(F)F)nc3n2)cc1` (stereo not given), for which, in experiment [1], the activation was 150% (active). The potentiation in experiment [2] was 114% (active); in experiment [3] it was 222% (active). Moreover, in experiment [4], the result was inactive.
`C=CCN(CC=C)C(=S)NC(=O)c1ccc(OC)c(Br)c1`: the activation in experiment [1] was 506% (active). In addition, the potentiation is 199% (active) in experiment [2] and 474% (active) in experiment [3]. Besides, in experiment [4], the result was inactive.
Turning to `O=C(CSc1nc2cc(Cl)ccc2s1)c1ccco1`, the outcome in experiment [1], in experiment [3] and in experiment [4] was inactive. In experiment [2], the potentiation is 24% (active).
As to `C=CCNc1nnc(SCC(=O)N2CCC(C(N)=O)CC2)s1`, the result in experiment [1], in experiment [2], in experiment [3] and in experiment [4] was inactive.
In the case of `COCCCNc1nc2ccccc2nc1NS(=O)(=O)c1cccs1`, the result in experiment [1], in experiment [2], in experiment [3] and in experiment [4] was inactive.
Consider `Cc1ccc(S(=O)(=O)NN2C(=O)/C(=C/c3cccs3)SC2=S)cc1`, for which the activation in experiment [1] is 163% (active). Besides, the results for the potentiation in experiment [2] and in experiment [3] were 22.5% (active) and 159% (active), respectively. Besides, the outcome in experiment [4] was inactive.
The matching figures for `COc1cccc(NC(=S)NCCN2CCOCC2)c1`: 156% (active), 26% (active), 162% (active) and “inactive”.
Take `CC1(C)CC(N2CCOCC2)=CC(=[N+]2CCOCC2)C1`: the result in experiment [1], in experiment [2], in experiment [3] and in experiment [4] was inactive.
Turning to `COc1ccc(C(=O)CSc2nnc(NC(=O)C3CC(=O)N(c4cccc(OC)c4)C3)s2)cc1` (stereo not given), the outcome in experiment [1], in experiment [2], in experiment [3] and in experiment [4] was inactive.
`Cc1cccc(NC(=S)NNC(=O)c2cc3c(s2)CCC(C)C3)c1C` (stereo not given): in experiment [1], the activation was 192% (active). Also, the potentiation in experiment [2] was 55.5% (active); in experiment [3], 264% (active). The result in experiment [4] was inactive.
Consider `CC(C)CSc1n[nH]c(=S)s1`, for which the outcome in experiment [1], in experiment [2] and in experiment [4] was inactive. In addition, the potentiation in experiment [3] was 145% (active).
In the case of `COC(=O)c1ccccc1NC(=S)NC(NC(=O)c1ccco1)C(Cl)(Cl)Cl` (stereo not given), in experiment [1], the activation was 138% (active). For the same molecule, the potentiation in experiment [2] is 54% (active); in experiment [3], 232% (active). Besides, the result in experiment [4] was inactive.
On to `CCN1C(=O)/C(=C\C(=O)c2cccs2)c2cc(Br)ccc21`, for which the result in experiment [1], in experiment [2], in experiment [3] and in experiment [4] was inactive.
For `CCCCCn1c(=S)[nH]c2ncccc2c1=O`, the activation in experiment [1] was 206% (active). For the same molecule, the potentiation in experiment [2] is 39.5% (active); in experiment [3] it was 200% (active). Further, in experiment [4], the outcome was inactive.
For the molecule `COc1ccccc1OCCc1nnc(N)s1`, the outcome in experiment [1], in experiment [2], in experiment [3] and in experiment [4] was inactive.
As to `O=c1[nH]c(C(Cl)(Cl)Cl)nc2ccc3ccccc3c12`, in experiment [1], the activation is 166% (active). For the same molecule, the values for the potentiation in experiment [2] and in experiment [3] were 50% (active) and 202% (active), respectively. The outcome in experiment [4] was inactive.
As to `COc1cc(CNCc2ccccn2)ccc1OCc1c(Cl)cccc1Cl`, the outcome in experiment [1], in experiment [2], in experiment [3] and in experiment [4] was inactive.
As for `CCOCC(=O)Nc1ccc2c(c1)N(S(=O)(=O)c1cccs1)CCC2`, the outcome in experiment [1], in experiment [2], in experiment [3] and in experiment [4] was inactive.
In the case of `Fc1ccc(COc2ccc(Br)cc2CNCc2ccncc2)cc1`, the result in experiment [1], in experiment [2], in experiment [3] and in experiment [4] was inactive.

Source of the values: PubChem BioAssay.
